Results published in ChEMBL document CHEMBL5223070, “Synthesis and optimisation of P3 substituted vinyl sulfone-based inhibitors as anti-trypanosomal agents” (Bioorg Med Chem, 2020).

Columns and labels:
[1] = tested on: Trypanosoma brucei brucei; assay: Antitrypanosomal activity against Trypanosoma brucei brucei MIT measured after 6 hrs by Alamar blue cell viability assay; format: functional, organism-based
Summary of the method: (§1)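 Bloodstream-form T. b. brucei MITat1.1 kept in log phase in antibiotic-free HMI-9 with 10% heat-inactivated FBS, 37 °C, 5% CO2. Seeded at 2 × 10⁵ cells/mL with 5 μM–100 pM compound or DMSO alone. Alamar Blue added at 6 h, total incubation 24 h. Absorbance read at 540 and 595 nm. Triplicate. EC50 by four-parameter variable-slope nonlinear regression.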

[2] = tested on: Trypanosoma brucei brucei; assay: Antitrypanosomal activity against Trypanosoma brucei brucei assessed as reduction in survival; format: functional, organism-based; summary of the method: as §1
[3] = Growth inhibition of human HaCaT cells incubated for 24 hrs by MTT assay; format: toxicity, cell-based
Summary of the method: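 HaCaT cells (mycoplasma-tested) in DMEM with 10% fetal calf serum, seeded at 1x10⁵ cells/mL for 24 h, washed with PBS and then exposed to compound for 24 h. Controls were 0.1% v/v Triton X-100 and untreated cells. MTT (0.5 mg/mL) added for 3 h, formazan dissolved in DMSO and read at 590 nm. GI50 from log(inhibitor) vs normalised response. Triplicate wells, repeated on three separate days.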

[4] = tested on: HaCaT; assay: Growth inhibition of human HaCaT cells assessed as LDH release at 100 uM incubated for 24 hrs by MTT assay; format: toxicity, cell-based
Summary of the method: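 HaCaT keratinocytes in DMEM with 10% fetal calf serum, seeded at 1x10⁵ cells/mL and grown 24 h. After a PBS wash, cells were exposed 24 h to compound at final 100 μM (from 10 mM DMSO stock, diluted in medium). Medium was then assayed for LDH release at 490/680 nm. Normalised to untreated cells and to lysis buffer (maximum release) as % cytotoxicity. Triplicate wells, three independent experiments.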

[5] = tested on: HaCaT; assay: Growth inhibition of human HaCaT cells assessed as reduction in cell viability at above 10 uM incubated for 24 hrs by MTT assay

Row | Compound | EC50 [1] | IC50 [2] | GI50 at 24 h [3] | growth inhibition (GI) [4] | growth inhibition (GI) [5]
1 | [N-]=[N+]=N[C@@H](Cc1ccccc1)C(=O)N[C@H](/C=C/S(=O)(=O)c1ccccc1)CCCCNS(=O)(=O)c1cccc2ccccc12 | > 5000 nM | – | – | – | –
2 | O=C(N[C@H](/C=C/S(=O)(=O)c1ccccc1)CCCCNS(=O)(=O)c1cccc2ccccc12)[C@H](Cc1ccccc1)NC(=S)Nc1ccccc1 | 480 nM | – | – | – | –
3 | CN1CCN(C(=O)N[C@@H](Cc2ccccc2)C(=O)N[C@H](/C=C/S(=O)(=O)c2ccccc2)CCCCNS(=O)(=O)c2cccc3ccccc23)CC1 | 1190 nM | 1180 nM | 28700 nM | Not Determined(Insoluble) | Toxic
4 | COc1cc(Br)c(S(=O)(=O)NCCCC[C@@H](/C=C/S(=O)(=O)c2ccccc2)NC(=O)[C@H](Cc2ccccc2)NC(=S)Nc2ccc(C(F)(F)F)cc2)cc1OC | 390 nM | 410 nM | – | Not Determined(Insoluble) | Toxic
5 | O=C(N[C@@H](Cc1ccccc1)C(=O)N[C@H](/C=C/S(=O)(=O)c1ccccc1)CCCCNS(=O)(=O)c1cccc2ccccc12)c1ccc(C(F)(F)F)cc1 | 240 nM | 242 nM | – | Not Determined(Insoluble) | Toxic
6 | Cc1ccc(S(=O)(=O)N[C@@H](Cc2ccccc2)C(=O)N[C@H](/C=C/S(=O)(=O)c2ccccc2)CCCCNS(=O)(=O)c2cccc3ccccc23)cc1 | 990 nM | – | – | – | –
7 | O=C(N[C@@H](Cc1ccccc1)C(=O)N[C@H](/C=C/S(=O)(=O)c1ccccc1)CCCCNS(=O)(=O)c1cccc2ccccc12)OCc1ccccc1 | 740 nM | – | – | – | –
8 | O=C(N[C@H](/C=C/S(=O)(=O)c1ccccc1)CCCCNS(=O)(=O)c1cccc2ccccc12)[C@H](Cc1ccccc1)NC(=O)N1CCOCC1 | 900 nM | – | – | – | –
9 | O=C(N[C@H](/C=C/S(=O)(=O)c1ccccc1)CCCCNS(=O)(=O)c1cccc2ccccc12)[C@H](Cc1ccccc1)NC(=S)Nc1ccc(C(F)(F)F)cc1 | 220 nM | 220 nM | – | Not Determined(Insoluble) | Toxic
10 | CC(C)(C)NC(=O)N[C@@H](Cc1ccccc1)C(=O)N[C@H](/C=C/S(=O)(=O)c1ccccc1)CCCCNS(=O)(=O)c1cccc2ccccc12 | > 5000 nM | – | – | – | –
11 | CCCCNC(=O)N[C@@H](Cc1ccccc1)C(=O)N[C@H](/C=C/S(=O)(=O)c1ccccc1)CCCCNS(=O)(=O)c1cccc2ccccc12 | 640 nM | – | – | – | –
12 | O=C1N[C@@H](CCCCNS(=O)(=O)c2cccc3ccccc23)[C@@H](CS(=O)(=O)c2ccccc2)N[C@H]1Cc1ccccc1 | > 5000 nM | – | – | – | –
13 | CCCCCCc1cn([C@@H](Cc2ccccc2)C(=O)N[C@H](/C=C/S(=O)(=O)c2ccccc2)CCCCNS(=O)(=O)c2cccc3ccccc23)nn1 | 1050 nM | – | – | – | –
14 | O=C(Nc1ccccc1)N[C@@H](Cc1ccccc1)C(=O)N[C@H](/C=C/S(=O)(=O)c1ccccc1)CCCCNS(=O)(=O)c1cccc2ccccc12 | 150 nM | 144 nM | – | Not Determined(Insoluble) | Toxic
15 | O=C(Cc1ccc2c(c1)OCO2)N[C@@H](Cc1ccccc1)C(=O)N[C@H](/C=C/S(=O)(=O)c1ccccc1)CCCCNS(=O)(=O)c1cccc2ccccc12 | 800 nM | – | – | – | –
16 | O=C(N[C@H](/C=C/S(=O)(=O)c1ccccc1)CCCCNS(=O)(=O)c1cccc2ccccc12)[C@H](Cc1ccccc1)n1cc(-c2ccccc2)nn1 | 1120 nM | – | – | – | –
17 | O=C(N[C@@H](Cc1ccccc1)C(=O)N[C@H](/C=C/S(=O)(=O)c1ccccc1)CCCCNS(=O)(=O)c1cccc2ccccc12)c1ccncc1 | 710 nM | – | – | – | –
18 | N[C@@H](Cc1ccccc1)C(=O)N[C@H](/C=C/S(=O)(=O)c1ccccc1)CCCCNS(=O)(=O)c1cccc2ccccc12 | 3430 nM | – | – | – | –
